pEC50, pIC50: −log10 of the molar value. Calls of active or inactive are those of the source. The calls are words filed in the database; no cut-off is given here. Bounds are passed on as bounds.

The results in this text go back to ChEMBL document CHEMBL4033785, “Increased Potency and Selectivity for Group III Metabotropic Glutamate Receptor Agonists Binding at Dual sites” (J Med Chem, 2018).

Experiment [1] deals with Metabotropic glutamate receptor 4 (Homo sapiens, UniProt Q14833). Put plainly: Agonist activity at mGlu4 (unknown origin) expressed in HEK293 cells coexpressing chimeric Gq/i protein assessed as increase in intracellular calcium accumulation by Fluo-4 AM dye based fluorescence assay. It counts as functional, cell-based.
Chain of Metabotropic glutamate receptor 4 (Homo sapiens, UniProt Q14833) (Q14833 whole entry): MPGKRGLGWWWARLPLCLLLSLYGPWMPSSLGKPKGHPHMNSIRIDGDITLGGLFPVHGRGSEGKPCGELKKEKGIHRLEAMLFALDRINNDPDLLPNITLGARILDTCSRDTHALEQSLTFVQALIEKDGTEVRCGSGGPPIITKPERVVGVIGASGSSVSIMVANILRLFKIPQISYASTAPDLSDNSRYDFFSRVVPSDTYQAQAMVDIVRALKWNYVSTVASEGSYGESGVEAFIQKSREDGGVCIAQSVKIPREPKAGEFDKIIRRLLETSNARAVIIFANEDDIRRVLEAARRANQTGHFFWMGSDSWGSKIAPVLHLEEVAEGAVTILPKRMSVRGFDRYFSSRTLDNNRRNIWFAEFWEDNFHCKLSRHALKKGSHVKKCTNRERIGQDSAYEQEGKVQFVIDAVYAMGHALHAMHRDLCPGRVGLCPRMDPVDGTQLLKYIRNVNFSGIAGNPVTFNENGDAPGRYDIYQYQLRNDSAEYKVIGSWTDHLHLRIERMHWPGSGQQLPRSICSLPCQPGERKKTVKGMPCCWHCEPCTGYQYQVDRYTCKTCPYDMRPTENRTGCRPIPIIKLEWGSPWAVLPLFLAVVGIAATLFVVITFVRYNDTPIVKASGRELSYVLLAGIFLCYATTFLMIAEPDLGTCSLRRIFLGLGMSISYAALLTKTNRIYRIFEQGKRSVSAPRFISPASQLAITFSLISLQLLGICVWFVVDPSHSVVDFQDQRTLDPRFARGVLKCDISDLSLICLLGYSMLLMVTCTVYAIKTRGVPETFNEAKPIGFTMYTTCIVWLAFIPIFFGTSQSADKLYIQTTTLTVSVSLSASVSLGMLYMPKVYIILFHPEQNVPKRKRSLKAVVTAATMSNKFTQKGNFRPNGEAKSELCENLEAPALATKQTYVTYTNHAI
The target in experiment [2] is T1, Metabotropic glutamate receptor 6 (Homo sapiens, UniProt O15303). Put plainly: Agonist activity at mGlu6 (unknown origin) expressed in HEK293 cells coexpressing chimeric Gq/i protein assessed as [3H]inositol phosphate accumulation after 30 mins by scintillation and luminescence counting method. It counts as functional, cell-based. The method in brief:
(§1)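 Receptor transiently co-expressed in HEK293 cells (electroporation) with chimeric G-protein and glutamate transporter EAAT3. Cells labelled overnight with 3H-myoinositol, stimulated with agonist 30 min, lysed 1 h in cold 0.1 M formic acid. 3H-IP isolated on Dowex ion exchange and counted. IP expressed relative to IP plus membrane radioactivity. Points in triplicate; EC50 from Hill-equation fit.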

For experiment [3], the species on record is Homo sapiens. Put plainly: Selectivity ratio of EC50 for mGlu8 (unknown origin) expressed in HEK293 cells coexpressing chimeric Gq/i protein assessed as increase in intracellular calcium accumulation to EC50 for mGlu4 (unknown origin) expressed in HEK293 cells coexpressing chimeric Gq/i protein assessed as increase in intracellular calcium accumulation. It counts as cell-based. The method in brief: (§2)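 Ratio of mGlu8 EC50 to mGlu4 EC50, both from the same functional assay. Both receptors were co-expressed in HEK293 cells with chimeric G-protein and EAAT3 and read by 3H-IP accumulation or by Fluo-4 Ca2+ release.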
For orientation: Calcium assays in cells follow changes in intracellular calcium, usually with a dye or a luminescent sensor.

Experiment [4] deals with T2, Metabotropic glutamate receptor 8 (Homo sapiens, UniProt O00222). In words: Agonist activity at mGlu8 (unknown origin) expressed in HEK293 cells coexpressing chimeric Gq/i protein assessed as increase in intracellular calcium accumulation by Fluo-4 AM dye based fluorescence assay. It counts as functional, cell-based.
T2 sequence (O00222 whole entry): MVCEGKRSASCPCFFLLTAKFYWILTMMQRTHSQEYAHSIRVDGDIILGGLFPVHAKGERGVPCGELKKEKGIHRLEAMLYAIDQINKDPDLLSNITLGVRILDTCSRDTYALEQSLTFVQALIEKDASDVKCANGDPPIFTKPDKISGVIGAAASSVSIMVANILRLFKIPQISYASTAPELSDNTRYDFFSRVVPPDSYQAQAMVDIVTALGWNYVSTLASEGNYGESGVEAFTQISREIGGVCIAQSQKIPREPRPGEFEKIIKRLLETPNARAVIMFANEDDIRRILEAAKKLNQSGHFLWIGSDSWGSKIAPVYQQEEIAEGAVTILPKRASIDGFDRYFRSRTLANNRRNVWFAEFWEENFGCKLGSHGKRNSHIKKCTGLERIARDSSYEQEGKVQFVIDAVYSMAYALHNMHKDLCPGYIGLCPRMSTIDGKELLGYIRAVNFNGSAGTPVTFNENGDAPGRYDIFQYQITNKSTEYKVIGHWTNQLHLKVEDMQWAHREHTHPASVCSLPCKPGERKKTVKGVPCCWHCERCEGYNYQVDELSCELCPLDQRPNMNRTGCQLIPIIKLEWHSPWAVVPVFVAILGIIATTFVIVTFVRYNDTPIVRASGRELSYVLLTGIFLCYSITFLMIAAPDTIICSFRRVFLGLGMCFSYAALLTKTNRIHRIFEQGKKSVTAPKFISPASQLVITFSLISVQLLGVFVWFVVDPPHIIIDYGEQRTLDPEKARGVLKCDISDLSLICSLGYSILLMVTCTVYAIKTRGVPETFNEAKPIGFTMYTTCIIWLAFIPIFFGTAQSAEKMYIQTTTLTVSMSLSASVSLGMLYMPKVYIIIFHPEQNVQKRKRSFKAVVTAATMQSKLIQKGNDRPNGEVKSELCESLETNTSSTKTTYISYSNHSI
The target in experiment [5] is T2, Metabotropic glutamate receptor 8. Put plainly: Agonist activity at mGlu8 (unknown origin) expressed in HEK293 cells coexpressing chimeric Gq/i protein assessed as [3H]inositol phosphate accumulation after 30 mins by scintillation and luminescence counting method. Type of experiment: functional, cell-based. The method in brief: as §1
For experiment [6], the target named is T1, Metabotropic glutamate receptor 6. Put plainly: Agonist activity at mGlu6 (unknown origin) expressed in HEK293 cells coexpressing chimeric Gq/i protein assessed as increase in intracellular calcium accumulation by Fluo-4 AM dye based fluorescence assay. It counts as functional, cell-based.
Experiment [7] addresses T3, Metabotropic glutamate receptor 7 (Homo sapiens, UniProt Q14831). In words: Agonist activity at mGlu7 (unknown origin) expressed in HEK293 cells coexpressing chimeric Gq/i protein assessed as [3H]inositol phosphate accumulation at 300 uM after 30 mins by scintillation and luminescence counting method. Type of experiment: functional, cell-based. The method in brief: as §1

Experiment [8] is filed under the species Homo sapiens. In words: Selectivity ratio of EC50 for mGlu8 (unknown origin) expressed in HEK293 cells coexpressing chimeric Gq/i protein assessed as [3H]inositol phosphate accumulation to EC50 for mGlu4 (unknown origin) expressed in HEK293 cells coexpressing chimeric Gq/i protein assessed as [3H]inositol phosphate accumulation. It counts as cell-based. The method in brief: as §2

For experiment [9], the target named is T4, Metabotropic glutamate receptor 4 (Rattus norvegicus, UniProt P31423). Put plainly: Agonist activity at mGlu4 in Wistar rat striatum assessed as decrease in corticostriatal glutamatergic excitatory post-synaptic potential by whole cell patch clamp assay. In general terms: The patch-clamp technique gives a direct electrical read-out from membranes.
T4 sequence (P31423 whole entry): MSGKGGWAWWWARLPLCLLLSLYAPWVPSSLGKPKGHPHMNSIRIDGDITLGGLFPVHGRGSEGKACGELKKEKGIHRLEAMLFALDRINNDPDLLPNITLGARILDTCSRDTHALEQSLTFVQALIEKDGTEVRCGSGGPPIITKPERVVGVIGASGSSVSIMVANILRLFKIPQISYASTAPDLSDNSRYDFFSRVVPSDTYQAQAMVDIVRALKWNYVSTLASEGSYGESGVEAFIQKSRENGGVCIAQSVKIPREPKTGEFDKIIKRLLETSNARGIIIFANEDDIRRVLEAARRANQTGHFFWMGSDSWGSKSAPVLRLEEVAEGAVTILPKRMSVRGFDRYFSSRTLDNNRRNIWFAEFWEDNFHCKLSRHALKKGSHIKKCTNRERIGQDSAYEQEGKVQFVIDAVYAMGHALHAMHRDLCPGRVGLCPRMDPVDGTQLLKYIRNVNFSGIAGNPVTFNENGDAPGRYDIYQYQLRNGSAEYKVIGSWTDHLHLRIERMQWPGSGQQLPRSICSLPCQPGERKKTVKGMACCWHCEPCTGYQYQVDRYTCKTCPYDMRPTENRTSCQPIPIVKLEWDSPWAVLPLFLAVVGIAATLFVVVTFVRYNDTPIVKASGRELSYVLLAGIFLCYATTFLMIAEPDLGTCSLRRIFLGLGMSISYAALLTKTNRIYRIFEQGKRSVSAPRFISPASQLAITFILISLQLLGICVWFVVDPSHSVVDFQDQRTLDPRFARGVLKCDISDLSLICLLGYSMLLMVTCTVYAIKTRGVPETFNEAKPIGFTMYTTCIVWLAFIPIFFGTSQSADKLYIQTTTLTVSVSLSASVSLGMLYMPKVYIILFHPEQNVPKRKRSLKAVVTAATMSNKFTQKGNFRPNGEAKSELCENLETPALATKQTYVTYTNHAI
For experiment [10], the target named is T4, Metabotropic glutamate receptor 4. In words: Agonist activity at mGlu4 in Wistar rat striatum assessed as decrease in striatal GABAergic inhibitory post-synaptic potential by whole cell patch clamp assay.
Experiment [11] concerns the target T3, Metabotropic glutamate receptor 7. In words: Agonist activity at mGlu7 (unknown origin) expressed in HEK293 cells coexpressing chimeric Gq/i protein assessed as [3H]inositol phosphate accumulation after 30 mins by scintillation and luminescence counting method. Type of experiment: functional, cell-based. The method in brief: as §1
The target in experiment [12] is Metabotropic glutamate receptor 4 (Rattus norvegicus) (UniProt P31423). In words: Agonist activity at mGlu4 in rat purkinje cells assessed as increase in mean paired-pulse facilitation at 100 uM treated for 5 mins by whole cell patch clamp assay relative to control. It counts as cell-based. The method in brief: (§3)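 Sagittal cerebellar vermis slices (250 μm) from 18−29-day-old rats. Purkinje cells whole-cell clamped at 28−30 °C. Parallel-fiber EPSCs evoked by paired stimuli 40 ms apart; PPF taken as second/first amplitude, averaged per cell. Agonist bath-applied 5 min from a 40 mM water stock. EC50 and Hill coefficient fitted across independent experiments.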
Chain of Metabotropic glutamate receptor 4 (Rattus norvegicus) (P31423 whole entry): as above

Experiment [13] has the same target. Put plainly: Agonist activity at mGlu4 assessed as decrease in PF-induced presynaptic calcium amplitude in rat coronal slices at 100 uM by Fluo-4FF-AM dye based fluorescence assay relative to control. It counts as functional. Also noted: scale not given: the % may be the effect or the level left. A digest of the protocol:
(§4)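 Coronal cerebellar slices (250 μm) from 18−29-day-old rats. Parallel fibers loaded by focal Fluo-4FF-AM (100 μM); recording at least 45 min later at 28−30 °C. Excitation 485 nm, emission 530 nm, photometer in a 20×50 μm window over the molecular layer. ΔF/F bleach-corrected. Agonist bath-applied from a 40 mM water stock; EC50 and Hill coefficient fitted.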

In experiment [14] the target is Glutamate NMDA receptor; Grin1/Grin2a (Rattus norvegicus, UniProt P35439+Q00959). In words: Antagonist activity at rat GluN1a/GluN2A receptors expressed in Xenopus laevis oocytes assessed as inhibition of L-glutamate/[…] induced current amplitude at holding potential of -60 mV by […]. Type of experiment: cell-based.
The target in experiment [15] is Metabotropic glutamate receptor 4 (Rattus norvegicus) (UniProt P31423). In words: (§5) Agonist activity at mGlu4 assessed as decrease in PF-induced presynaptic calcium amplitude in rat coronal slices by Fluo-4FF-AM dye based fluorescence assay. It counts as functional. A digest of the protocol:
as §4

For experiment [16], the target named is T4, Metabotropic glutamate receptor 4. The description is as §5. Type of experiment: functional. A digest of the protocol: as §4
Experiment [17] has as its target Metabotropic glutamate receptor 4 (Mus musculus) (UniProt Q68EF4). Put plainly: Agonist activity at mGlu4 in C57/Bl6 mouse GP neurons assessed as inhibition of striatopallidal GABAergic inhibitory postsynaptic current amplitude at 3 uM by whole cell patch clamp assay relative to control.
Experiment [18] has as its target Metabotropic glutamate receptor 4 (Rattus norvegicus) (UniProt P31423). In words: Agonist activity at mGlu4 in rat purkinje cells assessed as mean decrease in parallel fiber-induced excitary postsynaptic currents amplitude for first response treated for 5 mins by whole cell patch clamp assay. It counts as cell-based. The method in brief:
as §3

Experiment [19] shares this target. Put plainly: Agonist activity at mGlu4 in rat purkinje cells assessed as mean decrease in parallel fiber-induced excitary postsynaptic currents amplitude for first response at 100 uM treated for 5 mins by whole cell patch clamp assay relative to control. Type of experiment: cell-based. Also noted: scale not given: the % may be the effect or the level left. The method in brief:
as §3

Experiment [20] addresses Metabotropic glutamate receptor 4 (Mus musculus, UniProt Q68EF4). In words: Agonist activity at mGlu4 in C57/Bl6 mouse GP neurons assessed as inhibition of striatopallidal GABAergic inhibitory postsynaptic current amplitude by whole cell patch clamp assay.
Experiment [21] addresses Ionotropic glutamate receptor NMDA1/2B (Rattus norvegicus, UniProt P35439+Q01097). In words: Antagonist activity at rat GluN1a/mouse GluN2B receptors expressed in Xenopus laevis oocytes assessed as inhibition of L-glutamate/[…] induced current amplitude at holding potential of -60 mV by […]. Type of experiment: cell-based.
The target in experiment [22] is Metabotropic glutamate receptor 4 (Rattus norvegicus) (UniProt P31423). Put plainly: Agonist activity at mGlu4 in rat purkinje cells assessed as mean decrease in parallel fiber-induced excitary postsynaptic currents amplitude for second response at 100 uM treated for 5 mins by whole cell patch clamp assay relative to control. Type of experiment: cell-based. Also noted: scale not given: the % may be the effect or the level left. A digest of the protocol:
as §3

T1 sequence (O15303 whole entry): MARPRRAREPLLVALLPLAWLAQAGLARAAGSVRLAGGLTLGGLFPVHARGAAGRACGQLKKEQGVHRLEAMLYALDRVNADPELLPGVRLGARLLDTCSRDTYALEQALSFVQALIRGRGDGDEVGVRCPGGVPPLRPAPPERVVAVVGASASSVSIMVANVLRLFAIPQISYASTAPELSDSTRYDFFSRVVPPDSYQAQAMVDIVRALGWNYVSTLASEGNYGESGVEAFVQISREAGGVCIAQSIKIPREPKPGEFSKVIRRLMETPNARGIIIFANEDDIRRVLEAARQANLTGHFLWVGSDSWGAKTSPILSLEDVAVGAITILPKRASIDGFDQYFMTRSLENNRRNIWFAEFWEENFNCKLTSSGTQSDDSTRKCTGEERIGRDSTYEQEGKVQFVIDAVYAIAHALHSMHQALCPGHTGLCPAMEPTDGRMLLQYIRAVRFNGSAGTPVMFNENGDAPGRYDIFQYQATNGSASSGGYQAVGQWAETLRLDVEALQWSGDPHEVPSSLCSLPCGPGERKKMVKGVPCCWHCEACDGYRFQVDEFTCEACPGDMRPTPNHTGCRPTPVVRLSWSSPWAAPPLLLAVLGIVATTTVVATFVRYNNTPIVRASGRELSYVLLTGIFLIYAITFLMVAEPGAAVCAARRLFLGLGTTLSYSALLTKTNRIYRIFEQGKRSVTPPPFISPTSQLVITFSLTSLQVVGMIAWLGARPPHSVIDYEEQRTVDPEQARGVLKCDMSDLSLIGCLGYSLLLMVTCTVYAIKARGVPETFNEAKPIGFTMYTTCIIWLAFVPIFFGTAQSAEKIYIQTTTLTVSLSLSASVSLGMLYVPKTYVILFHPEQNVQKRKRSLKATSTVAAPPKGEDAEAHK
T3 sequence (Q14831 whole entry): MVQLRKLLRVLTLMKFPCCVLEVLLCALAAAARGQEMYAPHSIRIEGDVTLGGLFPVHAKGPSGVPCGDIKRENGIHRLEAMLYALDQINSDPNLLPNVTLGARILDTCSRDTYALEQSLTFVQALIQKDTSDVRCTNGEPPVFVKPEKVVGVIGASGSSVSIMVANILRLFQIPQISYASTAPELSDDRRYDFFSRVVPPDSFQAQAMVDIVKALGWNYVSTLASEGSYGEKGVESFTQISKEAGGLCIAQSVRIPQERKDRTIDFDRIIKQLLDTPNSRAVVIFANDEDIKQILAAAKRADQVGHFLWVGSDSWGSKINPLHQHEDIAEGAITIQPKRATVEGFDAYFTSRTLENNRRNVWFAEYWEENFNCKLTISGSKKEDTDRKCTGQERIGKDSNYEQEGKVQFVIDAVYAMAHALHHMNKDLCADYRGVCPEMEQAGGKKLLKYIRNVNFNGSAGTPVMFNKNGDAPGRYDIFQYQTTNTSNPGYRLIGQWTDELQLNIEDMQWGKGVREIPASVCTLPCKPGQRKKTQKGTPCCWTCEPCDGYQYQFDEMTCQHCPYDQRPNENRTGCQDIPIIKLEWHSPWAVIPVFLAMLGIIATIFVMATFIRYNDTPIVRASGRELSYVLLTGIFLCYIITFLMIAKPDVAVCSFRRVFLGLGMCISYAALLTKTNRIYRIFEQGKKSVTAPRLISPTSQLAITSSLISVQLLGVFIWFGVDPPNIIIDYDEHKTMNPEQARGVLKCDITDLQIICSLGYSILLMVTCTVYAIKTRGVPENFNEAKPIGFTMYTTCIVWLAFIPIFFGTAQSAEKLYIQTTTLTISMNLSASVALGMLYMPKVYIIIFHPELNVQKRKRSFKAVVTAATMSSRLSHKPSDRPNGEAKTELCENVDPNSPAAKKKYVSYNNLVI
Chain of Metabotropic glutamate receptor 4 (Mus musculus) (Q68EF4 whole entry): as the sequence (P31423 whole entry) above, with A24G, P25S, G280A, M339T, L482R, I705V, G713C, T895A counted along it
Chain of Metabotropic glutamate receptor 4 (Mus musculus, UniProt Q68EF4) (Q68EF4 whole entry): as the sequence (P31423 whole entry) above, with A24G, P25S, G280A, M339T, L482R, I705V, G713C, T895A counted along it

`Cc1ccc(C(O)P(=O)(O)CC[C@H](N)C(=O)O)cc1[N+](=O)[O-]` (stereo partly specified): the pEC50 in [1] was 5.48; in experiment [2] it was less than 4.00; in experiment [4], 5.80; in experiment [5], 5.25; in experiment [6], 5.40. Besides, the Ratio EC50 in [3] is 0.5; in [8] it was 1.6. The result in experiment [7] was inactive.

On to `N[C@@H](CCP(=O)(O)C(O)c1csc([N+](=O)[O-])c1)C(=O)O` (stereo partly specified), for which the pEC50 was 6.72 in [1]; 5.44 in [2]; 5.03 in [9]; 6.49 in experiment [10]; 6.42 in experiment [4]; 6.29 in experiment [5]. In experiment [11], the pEC50 is 3.38. The Ratio EC50 in experiment [3] came to 2; in experiment [8] it was 3.2.

In the case of `COc1cc(C(O)P(=O)(O)CC[C@H](N)C(=O)O)cc([N+](=O)[O-])c1O` (mixture of isomers), the pEC50 in [1] is 6.05; in experiment [16] it was 4.70; in experiment [4], 4.71; in [20] it was 6.70. Moreover, the Activity was 2.29 to 2.91% in experiment [12]; 12.5% in experiment [13]; “Dose-dependent effect” in experiment [15]; “Dose-dependent effect” in [18]; 39.2% in experiment [19]; 26.4% in [22]. The pIC50 was 2.96 in [14] and 2.64 in experiment [21]. The Imax in experiment [15] and in experiment [17] was 40% in each case.

One may read the pEC50 as the negative decadic logarithm of the EC50, by convention in mol/L. As usually defined, the pIC50 is −log10 of the IC50, conventionally taken in molar units.
